We go through nine compounds from ChEMBL document CHEMBL1138778, “Effects of altering the electronics of 2-methoxyestradiol on cell proliferation, on cytotoxicity in human cancer cell cultures, and on tubulin polymerization” (J Med Chem, 2004).

For assay [1], the system named is HUVEC. The assay can be described thus: Inhibitory concentration against growth of HUVEC […] cell line. It counts as functional, cell-based. The conditions noted are these: Homo sapiens. A digest of the protocol: (§1)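 HUVEC, used up to five passages in EGM with bovine brain extract and antibiotic-antimycotic, seeded at 3000 cells/well and attached overnight. Cells were exposed to compound for 48 h. Proliferation was read by BrdU-incorporation colorimetric ELISA or by cell counting, in triplicate, with experiments repeated at least twice.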

Another assay concerns MDA-MB-231. The assay can be described thus: Inhibitory concentration against growth of MDA-MB-231 cancer cell line. The conditions noted are these: Homo sapiens. The assay is classed as functional, cell-based. A digest of the protocol:
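MDA-MB-231 cells in DMEM/F12 (1:1) with 10% FBS, seeded at 1000 cells/well and attached overnight. Cells were exposed to compound for 48 h. Proliferation was read by BrdU-incorporation colorimetric ELISA or by cell counting, in triplicate, with experiments repeated at least twice.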

Assay [2] concerns SN12C. The assay can be described thus: Growth inhibitory concentration required for against human renal SN12C cancer cell line. It counts as functional. An outline of the steps: (§2)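 Screen over 10^-4 to 10^-8 M in a human cancer cell line panel. GI50 is the concentration giving 50% growth inhibition of the individual cell line.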
Another assay relates to HCT-116. The assay can be described thus: Growth inhibitory concentration against human colon cancer HCT116 cell line. It counts as functional. An outline of the steps: as §2
In a further assay the test system is HOP-62. The assay can be described thus: Growth inhibitory concentration against human lung cancer HOP-62 cell line. It counts as functional. A digest of the protocol:
as §2

Assay [3] has as its system UACC-62. Kind of assay: Growth inhibitory concentration required against human melanoma UACC-62 cancer cell line. It counts as functional. An outline of the steps: as §2
Assay [4] relates to HUVEC. The assay can be described thus: Inhibitory concentration required against growth of HUVEC […] cell line. The assay is classed as functional, cell-based. Particulars: Homo sapiens. A digest of the protocol: as §1
Assay [5] deals with DU-145. The assay can be described thus: Growth inhibitory concentration required against human prostate DU-145 cancer cell line. The assay is classed as functional. A digest of the protocol: as §2
Assay [6] can be described thus: Average concentration required for 50% growth inhibition of human cancer cell line (tested). The assay is classed as functional. Particulars: Cancer cell lines. An outline of the steps:
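Mean graph midpoint: average of the individual cell line GI50 values across all cancer lines screened over 10^-4 to 10^-8 M. GI50 values falling outside this range were set to 10^-8 M (below) or 10^-4 M (above).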

In assay [7] the test system is OVCAR-3. The assay can be described thus: Growth inhibitory concentration required against human ovarian OVCAR-3 cancer cell line. It counts as functional. An outline of the steps: as §2
Another assay deals with Tubulin (Bos taurus, UniProt Q6B856+Q862L2+Q862F3). The assay can be described thus: Inhibitory concentration against bovine tubulin polymerization. It counts as functional. A digest of the protocol:
(§3)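 Bovine brain tubulin, 1.2 mg/mL (12 μM), was preincubated with a range of compound concentrations and then chilled on ice. GTP was added and assembly followed by turbidity at 350 nm for 20 min at 26 °C. IC50 is the concentration halving assembly at 20 min, from at least two independent assays.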

The test system of assay [8] is MDA-MB-435. The assay can be described thus: Growth inhibitory concentration required against human breast MDA-MB-435 cancer cell line. The assay is classed as functional. An outline of the steps: as §2
Assay [9] concerns SF-539. Kind of assay: Growth inhibitory concentration required against human CNS SF-539 cancer cell line. It counts as functional. An outline of the steps: as §2
Assay [10] deals with MDA-MB-435. The assay can be described thus: Growth inhibitory concentration against human breast MDA-MB-435 cancer cell line. The assay is classed as functional. A digest of the protocol:
(§4)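 Human cancer cell line antiproliferative screen, compounds tested over 10^-4 to 10^-8 M. GI50 is the concentration giving 50% growth inhibition of the individual cell line. GI50 values outside the tested range were set to the range limits (10^-8 or 10^-4 M) when averaging across all lines tested to give the mean graph midpoint.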

The nature of assay [11]: Growth inhibitory concentration against human cancer cell line. The assay is classed as functional. The conditions noted are these: Cancer cell lines. A digest of the protocol:
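NCI human cancer cell line antiproliferative screen, tested over 10^-4 to 10^-8 M. GI50 is the concentration giving 50% growth inhibition of each cell line. The mean graph midpoint is the average GI50 across all lines tested, with values outside the range set to 10^-8 or 10^-4 M.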

The subject of assay [12] is OVCAR-3. Kind of assay: Growth inhibitory concentration against human ovarian OVCAR-3 cancer cell line. It counts as functional. An outline of the steps: as §4
For assay [13], the system named is UACC-62. The assay can be described thus: Growth inhibitory concentration against human melanoma UACC-62 cancer cell line. It counts as functional. A digest of the protocol: as §4
Assay [14] has as its system SN12C. The assay can be described thus: Growth inhibitory concentration against human renal SN12C cancer cell line. The assay is classed as functional. A digest of the protocol: as §4
For assay [15], the system named is SF-539. The assay can be described thus: Growth inhibitory concentration against human CNS SF-539 cancer cell line. The assay is classed as functional. An outline of the steps: as §4
In assay [16] the test system is DU-145. Kind of assay: Growth inhibitory concentration against human prostate DU-145 cancer cell line. It counts as functional. An outline of the steps: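 Human cancer cell line screen across 10^-4 to 10^-8 M compound. GI50 is the concentration giving 50% growth inhibition of the individual cell line. GI50 values below or above the tested range were taken as 10^-8 M or 10^-4 M.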

The next assay has as its target Tubulin beta chain (Bos taurus, UniProt Q6B856). Kind of assay: Inhibitory concentration against bovine brain tubulin polymerization. The assay is classed as functional. A digest of the protocol: as §3

Chain of Tubulin beta chain (Q6B856 whole entry): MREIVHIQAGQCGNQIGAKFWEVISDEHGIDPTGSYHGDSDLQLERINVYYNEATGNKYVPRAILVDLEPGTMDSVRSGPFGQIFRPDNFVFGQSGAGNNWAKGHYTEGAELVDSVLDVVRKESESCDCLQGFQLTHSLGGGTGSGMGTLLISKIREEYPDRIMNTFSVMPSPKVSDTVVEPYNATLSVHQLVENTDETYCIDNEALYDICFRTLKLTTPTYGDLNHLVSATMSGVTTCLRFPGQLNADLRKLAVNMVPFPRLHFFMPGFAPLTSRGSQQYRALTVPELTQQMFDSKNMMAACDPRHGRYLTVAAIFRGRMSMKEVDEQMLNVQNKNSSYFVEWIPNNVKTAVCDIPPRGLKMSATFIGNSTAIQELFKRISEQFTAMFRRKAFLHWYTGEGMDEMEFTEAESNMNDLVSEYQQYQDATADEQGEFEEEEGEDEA

As usually defined, the IC50 is the midpoint of a concentration-inhibition curve. A high value points to a need for much substance. Regarding `C/C=C/c1cc2c(cc1O)CC[C@@H]1[C@@H]2CC[C@]2(C)[C@@H](O)CC[C@@H]12`, the IC50 with HUVEC [1] came out at 0.59 µM; in the assay with MDA-MB-231, 0.65 µM.

A word on the GI50: it is the concentration that inhibits growth by half. Low readings indicate more potent growth inhibition, high ones less potent growth inhibition. Take `C=C1CC[C@H]2[C@@H]3CCc4cc(O)c(OCC)cc4[C@H]3CC[C@]12C`: the concentration for 50% growth inhibition (GI50) amounted to 0.19 µM in the assay with SN12C [2]; 0.6 µM with HCT-116; 0.56 µM in the assay with HOP-62; 0.54 µM in the assay with UACC-62 [3]; 0.47 µM in the assay with DU-145 [5]; 0.79 µM in assay [6]. For the same compound, the 50% growth inhibitory concentration (GI50) amounted to 0.28 µM in the assay with OVCAR-3 [7], 0.08 µM in the assay with MDA-MB-435 [8] and 0.12 µM in the assay with SF-539 [9]. Further, the concentration for half-maximal inhibition (IC50) with HUVEC [4] came to 0.26 µM; against Tubulin, 2.9 µM; in the assay with MDA-MB-231, 0.7 µM.

Turning to `COc1cc2c(cc1O)CC[C@@H]1[C@@H]2CC[C@@]2(C)[C@H]1CC[C@]2(C)O`, the concentration for 50% growth inhibition (GI50) turned out to be 7.8 µM with SN12C [2]; 2.8 µM in the assay with HCT-116; 15.2 µM with HOP-62; 6.3 µM with UACC-62 [3]; 12.3 µM in the assay on DU-145 [5]; 10.2 µM in assay [6]. Moreover, the GI50 in the assay with OVCAR-3 [7] was 7.1 µM; in the assay with MDA-MB-435 [8], 1.4 µM; in the assay on SF-539 [9], 6.9 µM. Moreover, the figures for the IC50 in the assay on HUVEC [4], on Tubulin and in the assay on MDA-MB-231 were 2.4 µM, more than 40 µM and 3.33 µM, respectively.

On to `COc1cc2c(cc1O)CC[C@@H]1[C@@H]2CC[C@@]2(C)[C@H]1CC[C@]2(C)[C@H](O)c1ccccc1`, for which the concentration for 50% growth inhibition (GI50) in the assay on SN12C [2] was 14.1 µM; in the assay with HCT-116 it was 17 µM; with HOP-62, 18.2 µM; in the assay on UACC-62 [3], 13.5 µM; with DU-145 [5], 5.1 µM; in assay [6], 14.5 µM. Besides, the 50% growth inhibitory concentration (GI50) is 14.1 µM with OVCAR-3 [7], 16.2 µM in the assay with MDA-MB-435 [8] and 17.8 µM in the assay on SF-539 [9]. Further, the IC50 was 21 µM in the assay with HUVEC [4], more than 40 µM against Tubulin and 47.2 µM in the assay with MDA-MB-231.

As for `CC#Cc1cc2c(cc1O)CC[C@@H]1[C@@H]2CC[C@@]2(C)[C@H]1CC[C@]2(C)O`, the GI50 in the assay with SN12C [2] is 7.4 µM; with HCT-116, 4.3 µM; in the assay on HOP-62, 3.1 µM; in the assay on UACC-62 [3], 4 µM; in the assay on DU-145 [5], 4.1 µM; in [6], 3.2 µM. The GI50 came out at 1.5 µM in the assay on OVCAR-3 [7], 0.3 µM in the assay with MDA-MB-435 [8] and 2.6 µM in the assay on SF-539 [9]. Also, the IC50 in the assay on HUVEC [4] was 1.94 µM; against Tubulin, 11 µM; with MDA-MB-231 it was 5.99 µM.

For the compound `CCOc1cc2c(cc1O)CC[C@@H]1[C@@H]2CC[C@@]2(C)[C@H]1CC[C@]2(C)O`, the GI50 amounted to 4.5 µM in the assay with SN12C [2]; 3.5 µM in the assay on HCT-116; 5 µM with HOP-62; 3.74 µM in the assay with UACC-62 [3]; 5.2 µM with DU-145 [5]; 4.7 µM in [6]. Besides, the GI50 with OVCAR-3 [7] was 2.8 µM; in the assay with MDA-MB-435 [8] it was 1.3 µM; in the assay on SF-539 [9], 2.8 µM. The half-maximal inhibitory concentration (IC50) in the assay on HUVEC [4] turned out to be 5.7 µM; at Tubulin, 4.8 µM; with MDA-MB-231 it was 18.4 µM.

For the compound `COc1cc2c(cc1O)CCC1[C@@H]2CC[C@@]2(C)[C@H]1CCC2(F)F` (single isomer, unassigned), the 50% growth inhibitory concentration (GI50) came to 24.5 µM with SN12C [2]; 66.1 µM in the assay on HCT-116; 81.3 µM in the assay on HOP-62; 58.9 µM in the assay with UACC-62 [3]; 56.2 µM with DU-145 [5]; 40.7 µM in assay [6]. The GI50 in the assay with OVCAR-3 [7] amounted to 43.7 µM; in the assay on MDA-MB-435 [8], 35.5 µM; in the assay on SF-539 [9], 31.6 µM. Moreover, the values for the 50% inhibitory concentration (IC50) with HUVEC [4], against Tubulin and in the assay on MDA-MB-231 were 58.3 µM, more than 40 µM and 70.8 µM, respectively.

For `C[C@]12CC[C@@H]3c4ccc(O)cc4CCC3[C@@H]1CCC2(F)F` (single isomer, unassigned), the concentration for 50% growth inhibition (GI50) with SN12C [2] was found to be 18.6 µM; with HCT-116 it was 14.5 µM; with HOP-62, 19.5 µM; with UACC-62 [3] it was 14.1 µM; in the assay with DU-145 [5], 16.6 µM; in [6], 16.6 µM. Besides, the 50% growth inhibitory concentration (GI50) with OVCAR-3 [7] came to 11 µM; in the assay on MDA-MB-435 [8] it was 15.8 µM; in the assay on SF-539 [9], 17.4 µM. Besides, the IC50 in the assay with HUVEC [4] is 6.6 µM; against Tubulin, more than 40 µM; in the assay on MDA-MB-231, 54.4 µM.

As to `COc1cc2c(cc1O)CC[C@@H]1[C@@H]2CC[C@]2(C)[C@@H](O)CC[C@@H]12` [2-METHOXYESTRADIOL], the GI50 with MDA-MB-435 [10] stood at 0.08 µM; with HCT-116, 0.47 µM; in the assay with HOP-62, 0.7 µM; in assay [11], 1.3 µM; with OVCAR-3 [12] it was 0.21 µM; with UACC-62 [13], 0.36 µM. Besides, the GI50 was 0.95 µM with SN12C [14], 0.32 µM with SF-539 [15] and 1.8 µM with DU-145 [16]. This compound also returned a concentration for half-maximal inhibition (IC50) against Tubulin beta chain of 5.3 µM.
